Test results taken from paper PMC7341966 (Journal of medicinal chemistry, 2018).
Each block holds one molecule with its values, some of them ahead of it. Square brackets hold non-standard residues; d marks the D form. Peptide text beside a SMILES is read from it. * marks the point of attachment. X4 = CC[C@H](C)[C@@H](OC(=O)[C@H](Cc1ccccc1)N(C)C)C(=O)*; X1 = CC[C@H](C)[C@@H](OC(=O)/C=C/c1ccccc1)C(=O)*; X3 = CC[C@H](C)[C@@H](OC(=O)/C=C\c1ccccc1)C(=O)*; X5 = CC[C@H](C)[C@@H](OC(=O)C#Cc1ccccc1)C(=O)*; X2 = CC[C@H](C)[C@@H](OC(=O)CCc1ccccc1)C(=O)*; Hmp(2R,3S) = CC[C@H](C)[C@@H](O)C(=O)O; dNMeF = CN[C@H](Cc1ccccc1)C(=O)O; NMeL = CN[C@@H](CC(C)C)C(=O)O; dHiv = CC(C)[C@@H](O)C(=O)O

Legend:
[1] = biological target: plasma kallikrein; details: read-out: Ki plasma kallikrein; cited from earlier work
[2] = system: CXCR7, CCR10, OXTR, SSTR3, and TACR2; test: GPCR secondary screen, dose-response against the five hits; type: cell-based; details: up to 20 μM
Summary of the method: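 Secondary β-arrestin (PathHunter) screen on the five receptors, run in agonist and antagonist modes. Dosing was 10 points by 3-fold serial dilution from 20 μM, in duplicate, with 1% vehicle. Chemiluminescent β-galactosidase read after 1 h detection at RT.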

[3] = system: MDA-MB-231 breast cancer cells; test: MTT cell viability assay in MDA-MB-231 cells; type: cell-based; details: MDA-MB-231, 48 h; for cytotoxicity: MTT, up to 100 μM
Summary of the method: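 MDA-MB-231 cells kept in DMEM with 10% FBS were seeded at 10,000 cells/well. After 24 h they were exposed to graded test compound or DMSO solvent control for 48 h. Viability was measured by MTT.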

[4] = biological target: Kallikrein 7 (KLK7) (Homo sapiens, UniProt P49862); test: Protease inhibition assay, fluorescent peptide substrate; type: biochemical
[5] = system: panel of 241 GPCR targets; test: GPCR profiling, gpcrMAX and orphanMAX panels; type: cell-based; details: 10 μM; hit = > 50% activity or inhibition
Summary of the method: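 PathHunter β-arrestin enzyme fragment complementation in HEK293, CHO or U2OS lines stably expressing ProLink-tagged GPCR and EA-tagged β-arrestin. Test compound was 10 μM, one also at 20 μM; vehicle 1% final. Agonist mode: 90 or 180 min at 37 °C or RT. Chemiluminescence read after 1 h detection reagent. % activity/inhibition taken versus vehicle and control ligand.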

[6] = system: MDA-MB-231 cells; test: Transwell migration assay, MDA-MB-231 cells; type: cell-based; details: 10 μM, 48 h
Summary of the method: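 Transwell inserts with 8 μm pore PET membrane; MDA-MB-231 cells were exposed to test compound or solvent control. After incubation, non-migrated cells were wiped off, and migrated cells were crystal violet-stained and counted under a microscope.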

[7] = biological target: T1, CCR10 (Homo sapiens, UniProt P46092); test: PathHunter β-Arrestin GPCR assay, antagonist mode; type: cell-based; details: dose-response starting at 20 μM, duplicate
T1 sequence (P46092 1-362): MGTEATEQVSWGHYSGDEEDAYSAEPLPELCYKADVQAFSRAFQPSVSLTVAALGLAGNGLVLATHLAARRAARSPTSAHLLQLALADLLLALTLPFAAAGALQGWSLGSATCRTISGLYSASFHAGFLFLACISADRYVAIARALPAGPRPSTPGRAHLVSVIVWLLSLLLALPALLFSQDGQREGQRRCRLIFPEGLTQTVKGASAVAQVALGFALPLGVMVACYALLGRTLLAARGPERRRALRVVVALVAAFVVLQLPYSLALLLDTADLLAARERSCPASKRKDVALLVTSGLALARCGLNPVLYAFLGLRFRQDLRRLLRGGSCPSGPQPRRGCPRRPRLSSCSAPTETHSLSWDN

[8] = biological target: KLK7 (substrates desmoglein-2 and E-cadherin) (Homo sapiens, UniProt P49862); test: Cleavage of KLK7 downstream substrates, biochemical assay; details: 10 μM
[9] = system: MDA-MB-468 breast cancer cells; test: Dsg-2 shedding in MDA-MB-468 cells; type: cell-based
[10] = system: MDA-MB-468 breast cancer cells; test: Transwell migration assay, MDA-MB-468 cells; type: cell-based; details: 48 h
Summary of the method: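 5000 MDA-MB-468 cells in DMEM with 10% FBS were treated with graded test compound or solvent control. They were seeded into 8 μm pore PET transwell inserts, with the same compound concentration in complete medium on the other side. After 48 h at 37 °C, 5% CO2, non-migrated cells were swabbed off, and migrated cells were crystal violet-stained and counted microscopically. Triplicate.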

[11] = biological target: SSTR3 (Homo sapiens, UniProt P32745); test: PathHunter β-Arrestin GPCR assay, antagonist mode; type: cell-based; details: dose-response starting at 20 μM, duplicate
[12] = biological target: T2, OXTR (Homo sapiens, UniProt P30559); test: PathHunter β-Arrestin GPCR assay, antagonist mode; type: cell-based; details: dose-response starting at 20 μM, duplicate
T2 sequence (P30559 1-389): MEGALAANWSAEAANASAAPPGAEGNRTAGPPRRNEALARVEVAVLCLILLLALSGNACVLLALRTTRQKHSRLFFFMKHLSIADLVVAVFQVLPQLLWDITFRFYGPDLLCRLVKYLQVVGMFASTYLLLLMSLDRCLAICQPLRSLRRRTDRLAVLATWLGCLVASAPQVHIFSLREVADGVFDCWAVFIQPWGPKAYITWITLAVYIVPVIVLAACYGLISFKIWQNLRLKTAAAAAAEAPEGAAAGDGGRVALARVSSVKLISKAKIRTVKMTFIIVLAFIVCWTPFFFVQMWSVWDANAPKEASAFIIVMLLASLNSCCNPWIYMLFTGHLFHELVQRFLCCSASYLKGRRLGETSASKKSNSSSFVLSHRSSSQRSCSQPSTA

[13] = system: MDA-MB-231 cells; test: CCL27-induced proliferation of MDA-MB-231 cells; type: cell-based; details: serum deprived conditions, 48 h
Summary of the method: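 MDA-MB-231 cells (10,000/well) were seeded in serum-free DMEM for 24 h. For the CCL27 response, cells got graded CCL27 for 48 h. For inhibition, cells were pretreated with test compound for 2 h, then given CCL27 (1 μg/mL final) and incubated 48 h. Viability was read by MTT against solvent control. Mean ± SD, n = 3, two-tailed unpaired t test.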

SSTR3, sequence (P32745 whole entry): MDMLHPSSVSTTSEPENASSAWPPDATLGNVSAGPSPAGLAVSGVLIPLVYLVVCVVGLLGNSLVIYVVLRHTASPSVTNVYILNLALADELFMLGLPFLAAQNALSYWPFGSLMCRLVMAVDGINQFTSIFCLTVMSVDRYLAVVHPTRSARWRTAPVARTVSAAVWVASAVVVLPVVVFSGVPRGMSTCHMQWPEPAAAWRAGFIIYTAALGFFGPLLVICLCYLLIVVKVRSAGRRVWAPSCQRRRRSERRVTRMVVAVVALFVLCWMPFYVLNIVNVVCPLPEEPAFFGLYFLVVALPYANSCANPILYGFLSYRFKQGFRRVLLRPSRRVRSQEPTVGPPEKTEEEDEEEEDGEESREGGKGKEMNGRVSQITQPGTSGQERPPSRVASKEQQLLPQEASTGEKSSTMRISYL
Kallikrein 7 (KLK7), sequence (P49862 30-253): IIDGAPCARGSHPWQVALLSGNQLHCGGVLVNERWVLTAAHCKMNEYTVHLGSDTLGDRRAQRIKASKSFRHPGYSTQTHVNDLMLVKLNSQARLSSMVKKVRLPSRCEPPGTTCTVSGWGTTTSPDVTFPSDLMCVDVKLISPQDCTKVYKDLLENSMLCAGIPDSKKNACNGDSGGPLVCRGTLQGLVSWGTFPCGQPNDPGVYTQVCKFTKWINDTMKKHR
KLK7 (substrates desmoglein-2 and E-cadherin), sequence (P49862 30-253): as above

Molecule: Ecallantide
Ki [1]: 0.025 nM

Molecule: CC[C@H](C)[C@@H](OC(=O)C#Cc1ccccc1)C(=O)N1CCC[C@H]1C(=O)NCC(=O)N(C)[C@@H](CC(C)C)C(=O)N[C@@H](C)C(=O)N(C)[C@H](Cc1ccccc1)C(=O)N1CCC[C@H]1C(=O)OC [Compound 7, dihydro-brintonamide D/E] (X5-PG[NMeL]A[dNMeF]P-OMe)
activity against the tested GPCR targets [2]: did not exhibit any activity

IC50 [4]: ~20 µM
Molecule: CC[C@H](C)[C@@H](O)C(=O)N1CCC[C@H]1C(=O)NCC(=O)N(C)[C@@H](CC(C)C)C(=O)N[C@@H](C)C(=O)N(C)[C@H](Cc1ccccc1)C(=O)N1CCC[C@H]1C(=O)OC [Compound 1, brintonamide A] ({Hmp(2R,3S)}-PG[NMeL]A[dNMeF]P-OMe)
cytotoxicity [3]: did not show any cytotoxicity | hits in GPCR profiling [5]: did not show any hits | activity against the tested GPCR targets [2]: did not show any activity | inhibition of migration [6]: inactive

Molecule: CC[C@H](C)[C@@H](OC(=O)/C=C/c1ccccc1)C(=O)N1CCC[C@H]1C(=O)NCC(=O)N(C)[C@@H](CC(C)C)C(=O)N[C@@H](C)C(=O)N(C)[C@H](Cc1ccccc1)C(=O)N1CCC[C@H]1C(=O)OC [Compound 4, brintonamide D] (X1-PG[NMeL]A[dNMeF]P-OMe)
cytotoxic effects ([3]; up to 10 μM (Figure 6B)): no cytotoxic effects | IC50 [4]: ~20 µM | IC50 antagonist CCR10 [7]: submicromolar activity | activity against the tested GPCR targets [2]: active against all five tested GPCR targets | cleavage of KLK7 downstream substrates desmoglein-2 and E-cadherin [8]: partially inhibited | Dsg-2 shedding [9]: unable to decrease Dsg-2 shedding | migration of MDA-MB-468 cells [10]: inhibiting the migration

IC50 antagonist SSTR3 [11]: inactive
Molecule: CC[C@H](C)[C@@H](OC(=O)CCc1ccccc1)C(=O)N1CCC[C@H]1C(=O)NCC(=O)N(C)[C@@H](CC(C)C)C(=O)N[C@@H](C)C(=O)N(C)[C@H](Cc1ccccc1)C(=O)N1CCC[C@H]1C(=O)OC [Compound 6, dehydro-brintonamide D/E] (X2-PG[NMeL]A[dNMeF]P-OMe)

IC50 antagonist CCR10 [7]: did not show any activity | IC50 antagonist OXTR [12]: did not show any activity
Molecule: CC[C@H](C)[C@@H](OC(=O)[C@H](Cc1ccccc1)N(C)C)C(=O)N1CCC[C@H]1C(=O)NCC(=O)N(C)[C@@H](CC(C)C)C(=O)N[C@@H](C)C(=O)N(C)[C@H](Cc1ccccc1)C(=O)N1CCC[C@H]1C(=O)OC [Compound 3, brintonamide C] (X4-PG[NMeL]A[dNMeF]P-OMe)

Molecule: COC(=O)[C@@H]1CCCN1C(=O)[C@@H](Cc1ccccc1)N(C)C(=O)[C@H](C)NC(=O)[C@H](CC(C)C)N(C)C(=O)CNC(=O)[C@@H]1CCCN1C(=O)[C@H](O)C(C)C [Compound 2, brintonamide B] (H-[dHiv]PG[NMeL]A[dNMeF]P-OMe)
cytotoxicity [3]: did not show any cytotoxicity | activity against the tested GPCR targets [2]: did not show any activity

Molecule: CC[C@H](C)[C@@H](OC(=O)/C=C\c1ccccc1)C(=O)N1CCC[C@H]1C(=O)NCC(=O)N(C)[C@@H](CC(C)C)C(=O)N[C@@H](C)C(=O)N(C)[C@H](Cc1ccccc1)C(=O)N1CCC[C@H]1C(=O)OC [Compound 5, brintonamide E] (X3-PG[NMeL]A[dNMeF]P-OMe)
IC50 antagonist SSTR3 [11]: inactive

B1: CCL27: C-C motif chemokine ligand 27, ligand of CCR10 (protein, UniProt Q9Y4X3 25-112, looked up)
C-C motif chemokine 27: FLLPPSTACCTQLYRKPLSDKLLRKVIQVELQEADGDCHLQAFVLHLAQRSICIHPQNPSLSQWFEHQERKLHGTLPKLNFGMLRKMG
cell proliferation in response to CCL27 stimulation [13]: increased in a dose-dependent manner
